14 molecules from PubChem BioAssay can be followed below.

Activity calls are given as the source filed them.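 How the source made its calls, unless noted: active means inhibition at or above 50% at 10 µM; inactive means inhibition below 50%.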

The nature of assay [1]: inhibitors of TNFa-induced NFkB p65 translocation, primary screen, imaging, HUVEC, MLSMR starter and 10KST1 sets (AID 438;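 active means inhibition above 20% together with a positive visual image hit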;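 further: compound added about 3h40 before a 20 min TNFalpha stimulation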;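 on inhibition: signal is the nuclear over cytoplasmic p65 intensity ratio per well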). Particulars: HUVEC TNFa-induced p65 nuclear translocation; cell count: measured here: nuclei count (cytotoxicity indicator), at 2.08 µM unless noted; inhibition: at 2 µM, stronger effect = higher value unless noted.
A short description of assay [2]: reduction of polyQ htt aggregates in cells – imaging, exon1htt(103Q)mCFP cells, high-content imaging, primary screen (AID 483;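 active means visual image review flags a hit and inhibition of aggregation exceeds 20%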;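 further: compound exposure lasted 3 days before fixation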;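 on nuclei count: percent of the per-plate median nuclei count of sample wells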). The conditions noted are these: exon1htt(103Q)mCFP cell line, aggregate imaging, at 2 µM; inhibition of aggregation: stronger effect = higher value; nuclei count: measured here: cell count, toxicity.
Assay [3] in a line: endothelial E-selectin expression blockers – imaging, HUVEC, immunofluorescence, MLSMR starter and 10KST1 sets, primary screen (AID 487;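 active means visually confirmed hit in the image check and inhibition above 20%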;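 on inhibition: signal is fraction of cell area covered by stained E-selectin grains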;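 on nuclei count: 100% = median nuclei count of all wells on the same plate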). Particulars: HUVEC TNFalpha-induced E-selectin immunofluorescence imaging, at 2 µM; inhibition: stronger effect = higher value; nuclei count: measured here: cell number, toxicity.
The target in assay [4] is Voltage-gated potassium channel subunit beta-2 (Rattus norvegicus) (UniProt P62483). The experiment in a line: inhibitors of rat Kvbeta2 reductase activity – biochemical, NADPH fluorescence, primary screen (AID 622;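 active means fluorescence slope higher than the sample average by over 3 SD, cut at about -0.22 in these data, passing the limit was not always enough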;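 further: slope of raw intensity against log time taken from 70 to 1610 s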). The conditions noted are these: recombinant KvBeta, 4-cyanobenzaldehyde reduction, at 10 µM, stronger effect = higher value.
Voltage-gated potassium channel subunit beta-2 (Rattus norvegicus), sequence (P62483 whole entry, looked up): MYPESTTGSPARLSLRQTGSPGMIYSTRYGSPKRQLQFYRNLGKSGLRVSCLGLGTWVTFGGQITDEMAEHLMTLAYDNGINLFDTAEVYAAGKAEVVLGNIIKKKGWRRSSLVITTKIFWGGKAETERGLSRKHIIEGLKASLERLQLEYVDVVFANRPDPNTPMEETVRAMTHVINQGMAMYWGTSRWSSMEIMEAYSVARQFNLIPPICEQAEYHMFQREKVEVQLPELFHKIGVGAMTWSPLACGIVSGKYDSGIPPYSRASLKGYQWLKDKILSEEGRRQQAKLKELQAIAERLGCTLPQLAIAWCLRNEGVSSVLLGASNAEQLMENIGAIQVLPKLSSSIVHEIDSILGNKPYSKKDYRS
For assay [5] the target is unchanged. In words: enhancers of rat Kvbeta2 NADPH turnover – biochemical, NADPH fluorescence, primary screen (AID 623;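 active means NADPH fluorescence slope more negative than the mean of all samples by about 3 SD, 99.7% confidence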;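 further: fluorescence intensity change per second fitted from 20 to 320 s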). Particulars: Recombinant KvBeta, NADPH fluorescence decrease slope, 10 min; at 10 µM; stronger effect = lower value.
Assay [6] has as its target Alpha-2C adrenergic receptor (Homo sapiens) (UniProt P18825). In words: compounds altering alpha2C-coupled GIRK flux – cell-based, HEK293 alpha2C/GIRK1/2, thallium flux, primary screen (AID 624;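 active means fluorescence slope after compound addition differing from the mean of all screened samples at 99.7% confidence, in either direction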;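 further: slope of fluorescence ratio to pre-addition baseline per second over 15 to 24 s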). Particulars: thallium flux BTC fluorescence, at 10 µM, actives lie on both sides.
Assay [7] can be described thus: blockers of RIG-like receptor reporter activation – cell-based, Sendai virus stimulus, luciferase, 10K MLSCN set, TLR/RLR signaling modifier project, primary screen (AID 602276).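 Further: firefly luciferase from ISG56 promoter only with Renilla not read in this screen; 0% = Sendai virus plus DMSO and 100% = medium plus DMSO without virus.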 Particulars: HEK293 RL24 IRF3 luciferase reporter, at 10 µM, stronger effect = higher value.
Assay [8] in a line: TLR3 IRF3 reporter activation blockers – cell-based, poly I:C stimulus, luciferase, 10K MLSCN set, primary screen (AID 602277;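 active means inhibition of the reporter signal at or above 50%; inactive means inhibition below 50%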). The conditions noted are these: HEK293-TLR3 RL24 IRF3 luciferase reporter, at 10 µM, stronger effect = higher value.
Assay [9] deals with Muscarinic acetylcholine receptor M4 (Homo sapiens) (UniProt P08173). In words: M4-linked GIRK flux change, two-sided – cell-based, HEK293 M4/GIRK, thallium flux, BTC-AM, M4 allosteric agonist project, primary screen (AID 625;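 active means fluorescence slope after compound addition differing from the mean of all tested samples at 99.7% confidence, mostly higher but some lower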;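 further: thallium influx through GIRK channels coupled to M4 in HEK293 cells with BTC-AM dye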). Particulars: at 10 µM, actives lie on both sides. The gist of the method: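 Material: M4/GIRK1/GIRK2 stable HEK293 cell line. Medium: pH 7.3 thallium assay buffer. Dosing: single compound concentration, 10 µM final. Schedule: 1 h dye loading, 2 min kinetic read. Measured by: kinetic fluorescence with BTC-AM dye. Read-out: post-addition slope, 15–24 s, of baseline-normalized fluorescence. Benchmarks: carbachol and DMSO controls.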
Muscarinic acetylcholine receptor M4 (Homo sapiens), sequence (P08173 whole entry, looked up): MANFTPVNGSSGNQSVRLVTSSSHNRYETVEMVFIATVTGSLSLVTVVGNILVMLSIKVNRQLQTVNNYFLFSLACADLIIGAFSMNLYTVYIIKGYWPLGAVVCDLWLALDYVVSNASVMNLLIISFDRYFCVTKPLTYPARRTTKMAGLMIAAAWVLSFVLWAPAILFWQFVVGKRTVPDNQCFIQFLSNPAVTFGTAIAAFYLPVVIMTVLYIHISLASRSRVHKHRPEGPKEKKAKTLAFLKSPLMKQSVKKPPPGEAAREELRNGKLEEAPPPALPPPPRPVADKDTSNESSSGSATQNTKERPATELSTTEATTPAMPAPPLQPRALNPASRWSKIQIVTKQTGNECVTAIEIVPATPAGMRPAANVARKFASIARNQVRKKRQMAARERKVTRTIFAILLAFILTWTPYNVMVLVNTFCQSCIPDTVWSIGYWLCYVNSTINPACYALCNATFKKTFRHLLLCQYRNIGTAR

Alpha-2C adrenergic receptor (Homo sapiens), sequence (P18825 whole entry, looked up): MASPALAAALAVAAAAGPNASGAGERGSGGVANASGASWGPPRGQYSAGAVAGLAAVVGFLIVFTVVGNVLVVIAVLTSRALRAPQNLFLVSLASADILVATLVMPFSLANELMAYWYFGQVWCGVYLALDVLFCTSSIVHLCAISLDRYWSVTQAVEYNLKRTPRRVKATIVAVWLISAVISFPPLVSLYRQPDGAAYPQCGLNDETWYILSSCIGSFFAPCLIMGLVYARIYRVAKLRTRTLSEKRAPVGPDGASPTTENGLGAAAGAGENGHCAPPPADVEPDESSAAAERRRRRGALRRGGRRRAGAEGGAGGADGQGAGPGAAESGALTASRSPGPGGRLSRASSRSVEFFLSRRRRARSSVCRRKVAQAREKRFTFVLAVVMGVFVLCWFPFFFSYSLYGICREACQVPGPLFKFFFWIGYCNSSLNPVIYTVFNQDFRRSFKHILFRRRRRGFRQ

By inhibition is commonly meant the change of the read-out against control, counted positive when it falls. In the case of `CC(C)OCCCNC(=O)c1c(N)n(CC2CCCO2)c2nc3ccccc3nc12` (centres undefined), the cell count in assay [1] was found to be 430. Moreover, the inhibition in assay [1] is -6.7% (inactive); in assay [3], -83% (inactive); in [7], 11.4% (inactive); in assay [8], 19.9% (inactive). Further, in assay [2], the inhibition of aggregation is -14.6% (inactive). The nuclei count was 75% in [2] and 196% in assay [3]. Besides, the fluorescence slope in assay [4] is -0.0369 (inactive). Also, the NADPH fluorescence slope in [5] is 2e-05 (inactive). Besides, in [6], the slope is 0.00623 (inactive).

Regarding `CC(C)(C)C(O)C(Oc1ccc(Cl)cc1)n1cncn1` (centres undefined), in assay [1], the cell count turned out to be 268. For the same molecule, the inhibition in assay [1] is 4.3% (inactive); in assay [3], -5.1% (inactive); in [7] it was 15.5% (inactive); in [8], 32.5% (inactive). Further, the inhibition of aggregation in [2] is 5.1% (inactive). The nuclei count in assay [2] is 93%; in assay [3], 131%. Besides, the fluorescence slope in [4] was -0.592 (inactive). Besides, in [5], the NADPH fluorescence slope was -2.7e-05 (inactive). In addition, the slope in [6] is 0.00646 (inactive).

In assay [1], `CCn1nc(-c2ccccc2)nc2c(=O)n(C)c(=O)nc1-2` had a cell count of 367. In addition, the inhibition in assay [1] was -31.1% (inactive); in [3] it was -133% (inactive); in [7], -39.4% (inactive); in assay [8], 94.3% (active). For the same molecule, the inhibition of aggregation in assay [2] was -8.2% (inactive). Also, the figures for the nuclei count in assay [2] and in assay [3] were 86% and 109%, respectively. For the same molecule, the fluorescence slope in [4] was -0.457 (inactive). Moreover, the NADPH fluorescence slope in [5] is 1.4e-06 (inactive). The slope in [6] was -0.00207 (active).

For `O=C1CC(c2ccccc2)CC(O)=C1C=NCCN1CCN(C(=O)Cc2ccccc2)CC1` (centres undefined), the cell count in [1] was found to be 450. Further, the inhibition is 2.9% (inactive) in assay [1], -82.2% (inactive) in assay [3], 17.1% (inactive) in assay [7] and 25.9% (inactive) in assay [8]. Further, the inhibition of aggregation in [2] was 8.6% (inactive). Besides, the nuclei count in assay [2] is 92.1%; in assay [3], 115%. Also, in assay [4], the fluorescence slope was -0.529 (inactive). In [5], the NADPH fluorescence slope is 3.3e-05 (inactive). Moreover, the slope in assay [6] is 0.00558 (inactive).

Take `O=C(c1ccncc1)C12CN3CN(CN(C3)C1)C2`: the cell count in [1] is 459. Besides, the inhibition was 4.5% (inactive) in assay [1], -155% (inactive) in assay [3], 10% (inactive) in assay [7] and 30.7% (inactive) in [8]. Further, the inhibition of aggregation in assay [2] is 15.7% (inactive). Moreover, the results for the nuclei count in [2] and in assay [3] were 104% and 98.1%, respectively. Moreover, in assay [4], the fluorescence slope is -0.409 (inactive). In addition, the NADPH fluorescence slope in [5] was -3.9e-05 (inactive). In addition, the slope in assay [6] is 0.00372 (inactive).

In [1], `Cc1ccc(OCC(=O)NCCN2CCN(C(=O)COc3ccc(C)cc3)CC2)cc1` returned a cell count of 635. In addition, the inhibition in [1] is -0.2% (inactive); in [3], -103% (inactive); in assay [7], -9.99% (inactive); in assay [8] it was -18.3% (inactive). The inhibition of aggregation in assay [2] is 9.1% (inactive). The figures for the nuclei count in assay [2] and in assay [3] were 94.7% and 103%, respectively. Also, the fluorescence slope in assay [4] is -0.611 (inactive). The NADPH fluorescence slope in [5] was -2.9e-05 (inactive). The slope in assay [6] is 0.00522 (inactive).

Turning to `O=c1[nH]c(=O)n(Cc2ccc(F)cc2)c(O)c1C=NCCCN1CCOCC1`, in assay [1], the cell count worked out at 728. The inhibition was -22.4% (inactive) in [1], 35.3% (inactive) in assay [3], -0.0843% (inactive) in [7] and 3.86% (inactive) in assay [8]. For the same molecule, the inhibition of aggregation in [2] is 4.6% (inactive). The nuclei count in assay [2] is 105%; in assay [3], 101%. Also, the fluorescence slope in assay [4] was -0.441 (inactive). For the same molecule, in assay [5], the NADPH fluorescence slope is 1.3e-06 (inactive). For the same molecule, the slope in assay [6] was 0.00502 (inactive).

`CC(=NCCCN1CCOCC1)c1c(O)n(-c2ccccc2C)c(=O)[nH]c1=O` returned a cell count in assay [1] of 377. Besides, the inhibition in assay [1] was 3.3% (inactive); in assay [3], -21.8% (inactive); in assay [7] it was 7.9% (inactive); in [8], 15% (inactive). Moreover, the inhibition of aggregation in [2] was -27.1% (inactive). In addition, the nuclei count in [2] turned out to be 107%; in [3], 112%. For the same molecule, the fluorescence slope in [4] was -0.506 (inactive). Also, the NADPH fluorescence slope in assay [5] is -3.5e-05 (inactive). The slope in assay [6] was 0.00474 (inactive).

Regarding `CP(C)(=O)CCC(=O)O`, the cell count in [1] came out at 347. For the same molecule, the inhibition is -7.5% (inactive) in assay [1], -100% (inactive) in assay [3], 2.85% (inactive) in assay [7] and 10.1% (inactive) in [8]. In addition, in assay [2], the inhibition of aggregation was -5.3% (inactive). For the same molecule, the values for the nuclei count in assay [2] and in assay [3] were 99.6% and 118%, respectively. Further, in assay [4], the fluorescence slope is -0.434 (inactive). In addition, the NADPH fluorescence slope in [5] is -0.000166 (inactive). The slope in assay [6] is 0.00678 (inactive).

`CCC(=NCC1CCCO1)c1c(O)n(Cc2ccccc2)c(=O)[nH]c1=O` (centres undefined) returned a cell count in assay [1] of 707. The inhibition in assay [1] is -6% (inactive); in assay [3], -57.1% (inactive); in assay [7], -5.89% (inactive); in assay [8], 19.3% (inactive). The inhibition of aggregation in assay [2] is 6.5% (inactive). Also, the nuclei count came to 97.1% in assay [2] and 120% in [3]. Also, in assay [4], the fluorescence slope is -0.512 (inactive). Also, the NADPH fluorescence slope in [5] was -5.3e-05 (inactive). In addition, the slope in assay [6] is 0.00608 (inactive).

`O=c1[nH]c(=O)n(-c2ccc(F)cc2)c(O)c1C=Nc1ccccc1N1CCCC1` came in with a cell count in assay [1] of 459. Moreover, the inhibition in assay [1] was -0.3% (inactive); in [3], -109% (inactive); in assay [7] it was 3.89% (inactive); in assay [8], 14.6% (inactive). Further, the inhibition of aggregation in [2] was -4.4% (inactive). For the same molecule, the nuclei count stood at 112% in assay [2] and 118% in [3]. In addition, the fluorescence slope in [4] was -0.0108 (inactive). Moreover, in assay [5], the NADPH fluorescence slope is 1.9e-06 (inactive). Also, the slope in assay [6] is 0.00376 (inactive).

In [1], `COc1cc(/C=N/n2cnnc2)ccc1OC(=O)N(C)C` showed a cell count of 615. For the same molecule, the inhibition in assay [1] is -19.9% (inactive); in assay [3], -3.5% (inactive); in assay [7] it was 13% (inactive); in assay [8] it was 20.9% (inactive). Further, the inhibition of aggregation in [2] was -14.7% (inactive). The results for the nuclei count in assay [2] and in assay [3] were 114% and 98.1%, respectively. The fluorescence slope is -0.436 (inactive) in assay [4] and 0.0081 (inactive) in assay [9]. For the same molecule, the NADPH fluorescence slope in assay [5] was 3.1e-05 (inactive).

Take `Cc1[nH]c2c(Cl)cccc2c1CCN`: the cell count in assay [1] is 517. Also, the inhibition in assay [1] was 3.9% (inactive); in assay [3], -19.9% (inactive); in [7], 13% (inactive); in assay [8] it was 18.6% (inactive). Moreover, in assay [2], the inhibition of aggregation is 1.5% (inactive). Moreover, the nuclei count in [2] was determined as 86.5%; in [3], 110%. The fluorescence slope is -0.427 (inactive) in assay [4] and 0.0063 (inactive) in assay [9]. Moreover, the NADPH fluorescence slope in [5] is -1.2e-05 (inactive).

In assay [1], `O=C(Cc1ccccc1)OC(COCc1ccccc1)CN1CCOCC1` (centres undefined) showed a cell count of 314. Besides, the inhibition was -7.8% (inactive) in [1], -56.9% (inactive) in assay [3], 2.92% (inactive) in assay [7] and 10.1% (inactive) in assay [8]. In assay [2], the inhibition of aggregation was -19.1% (inactive). Further, the values for the nuclei count in assay [2] and in [3] were 77.8% and 117%, respectively. Moreover, the fluorescence slope was -0.37 (inactive) in assay [4] and 0.00718 (inactive) in assay [9]. Further, in assay [5], the NADPH fluorescence slope is 2.9e-05 (inactive).
